Calls of active or inactive are those of the source. No cut-off for these calls is given here.
Columns and labels:
PC-3 [1] = test: Cytotoxicity against human PC3 cells assessed as reduction in cell viability incubated for 48 hrs by SRB assay; type: functional, cell-based; settings: PC-3, 48 h
Method in brief: (§1)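 SRB colorimetric antiproliferative assay. Cells were grown in RPMI-1640 with 10% heat-inactivated FBS and penicillin/streptomycin at 37 °C and 5% CO2, and compound-exposed for 48 h. IC50 is the concentration causing 50% inhibition of cell viability, given as mean ± SD of three determinations.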

HeLa = test: Cytotoxicity against human HeLa cells assessed as reduction in cell viability incubated for 48 hrs by SRB assay; type: functional, cell-based; method in brief: as §1
Sus scrofa [2] = species: Sus scrofa; test: Inhibition of porcine brain tubulin polymerization at 3 uM incubated for 80 mins by fluorescence based spectrophotometry
Method in brief: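 Fluorescence-based kit assay. Tubulin (10 mg/mL) in buffer 1 with tubulin glycerol buffer and GTP (100 mM stock) was incubated with compound at 3 µM, with DMSO as vehicle control, at 37 °C for 80 min. Polymerization was followed as the fluorescence increase, read every minute at 360 nm excitation and 460 nm emission.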

PC-3 [3] = test: Cell cycle arrest in human PC3 cells assessed as accumulation at G0/G1 phase at 0.05 uM incubated for 24 hrs by propidium iodide staining based FACS assay (reference value: 62.5%); type: functional
Method in brief: (§2)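 PC-3 cells in RPMI-1640 with 10% FBS at 37 °C and 5% CO2. Cells were plated at 1.0×10^5 cells/mL and pre-incubated 24 h, then treated. They were collected by centrifugation, fixed in 70% ethanol overnight at 4 °C, resuspended in PBS with RNase A and propidium iodide, and analysed by flow cytometry for phase distribution against untreated control.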

PC-3 [4] = test: Cell cycle arrest in human PC3 cells assessed as accumulation at S phase at 0.05 uM incubated for 24 hrs by propidium iodide staining based FACS assay (reference value: 23.5%); type: functional; method in brief: as §2
PC-3 [5] = test: Cell cycle arrest in human PC3 cells assessed as accumulation at G2/M phase at 0.05 uM incubated for 24 hrs by propidium iodide staining based FACS assay (reference value: 14%); type: functional; method in brief: as §2
Sus scrofa [6] = species: Sus scrofa; test: Induction of porcine brain tubulin polymerization at 3 uM incubated for 80 mins by fluorescence based spectrophotometry
Method in brief: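 Fluorescence-based cell-free kit assay. Tubulin (10 mg/mL) in buffer 1 with tubulin glycerol buffer and GTP (100 mM stock) was incubated with compound or DMSO vehicle for 80 min at 37 °C. Polymerization was followed as fluorescence increase read every minute at 360 nm excitation and 460 nm emission.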

[7] = (§3) Inhibition of porcine brain tubulin polymerization incubated for 80 mins by fluorescence based spectrophotometry; set-up: species or system Sus scrofa
Method in brief: (§4)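 Cell-free fluorescence kit assay. Tubulin (10 mg/mL) in buffer 1 with tubulin glycerol buffer and GTP (100 mM stock) was exposed to compound or DMSO for 80 min at 37 °C. Fluorescence (ex 360 nm, em 460 nm) was read each minute. IC50 was derived from five concentrations: 3, 5, 10, 20 and 40 μM.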

Sus scrofa [8] = species: Sus scrofa; test: as §3; method in brief: as §4
Homo sapiens [9] = species: Homo sapiens; test: Inhibition of tubulin polymerization in human PC3 cells assessed as disruption of microtubule network at 1 uM incubated for 48 hrs by immunohistochemistry; type: cell-based
Method in brief: (§5)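 PC-3 cells were treated for 48 h, then fixed with 4% paraformaldehyde for 30 min and permeabilized with 0.1% Triton X-100 at 4 °C in the dark for 30 min. After blocking in PBS with 5% BSA, cells took anti-α-tubulin (1:500) overnight at 4 °C, then TRITC goat anti-rabbit IgG (1:500) for 1 h at RT. Nuclei were DAPI-stained and imaged by fluorescence microscopy at 20×.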

Homo sapiens [10] = species: Homo sapiens; test: Inhibition of tubulin polymerization in human PC3 cells assessed as disruption of microtubule network at 0.02 uM incubated for 48 hrs by immunohistochemistry; type: cell-based; settings: 1 uM, in the assay text read “at 1 uM” for “at 0.02 uM”; method in brief: as §5
PC-3 [11] = test: Cell cycle arrest in human PC3 cells assessed as accumulation at G0/G1 phase at 0.5 uM incubated for 24 hrs by propidium iodide staining based FACS assay (reference value: 62.5%); type: functional; method in brief: as §2
PC-3 [12] = test: Cell cycle arrest in human PC3 cells assessed as accumulation at S phase at 0.5 uM incubated for 24 hrs by propidium iodide staining based FACS assay (reference value: 23.5%); type: functional; method in brief: as §2
PC-3 [13] = test: Cell cycle arrest in human PC3 cells assessed as accumulation at G2/M phase at 0.5 uM incubated for 24 hrs by propidium iodide staining based FACS assay (reference value: 14%); type: functional; method in brief: as §2
PC-3 [14] = test: Cell cycle arrest in human PC3 cells assessed as accumulation at G0/G1 phase at 1 uM incubated for 24 hrs by propidium iodide staining based FACS assay (reference value: 62.5%); type: functional; method in brief: as §2
PC-3 [15] = test: Cell cycle arrest in human PC3 cells assessed as accumulation at S phase at 1 uM incubated for 24 hrs by propidium iodide staining based FACS assay (reference value: 23.5%); type: functional; method in brief: as §2
PC-3 [16] = test: Cell cycle arrest in human PC3 cells assessed as accumulation at G2/M phase at 1 uM incubated for 24 hrs by propidium iodide staining based FACS assay (reference value: 14%); type: functional; method in brief: as §2

Row | SMILES | IC50 (PC-3 [1]) [µM] | IC50 (HeLa) [µM] | also measured
1 | CCCCC1(c2cc(OC)c(OC)c(OC)c2)CC(c2ccc(O)c(OC)c2)=NO1 (stereo unspecified) | > 10 | > 10 | 
2 | COc1ccc(C2(c3cc(OC)c(OC)c(OC)c3)CC(c3ccccc3Cl)=NO2)cc1O (stereo unspecified) | 0.81 | 3.27 | 
3 | COc1ccc(C2(c3cc(OC)c(OC)c(OC)c3)CC(c3ccccc3)=NO2)cc1O (stereo unspecified) | > 10 | > 10 | 
4 | COc1ccc(C2(c3cc(OC)c(OC)c(OC)c3)CC(C#N)=C(c3ccc(Cl)c(Cl)c3)O2)cc1O (stereo unspecified) | > 10 | > 10 | 
5 | COc1ccc(C2(c3cc(OC)c(OC)c(OC)c3)CC(C(=O)c3ccccc3)=C(c3ccccc3)O2)cc1O (stereo unspecified) | 0.78 | 2.32 | 
6 | COc1ccc([C@@]2(c3cc(OC)c(OC)c(OC)c3)CC3=C(CCCC3=O)O2)cc1O | 17 | > 10 | 
7 | COc1ccc(C2(c3cc(OC)c(OC)c(OC)c3)CC(c3ccc(O)c(O)c3)=NO2)cc1O (stereo unspecified) | 9.56 | > 10 | 
8 | COc1ccc(C2(c3cc(OC)c(OC)c(OC)c3)CC(C#N)=C(c3ccc(C)cc3)O2)cc1O (stereo unspecified) | 6.99 | > 10 | 
9 | COc1ccc(C2=NOC(c3ccc(OC)c(O)c3)(c3cc(OC)c(OC)c(OC)c3)C2)cc1 (stereo unspecified) | > 10 | > 10 | 
10 | COc1ccc(/C=C\c2cc(OC)c(OC)c(OC)c2)cc1O [COMBRETASTATIN A4] | 0.007 | 0.53 | inhibition (Sus scrofa [2]): Active; Activity (PC-3 [3]): 6.8%; Activity (PC-3 [4]): 21.3%; Activity (PC-3 [5]): 71.9%
11 | COc1ccc(C2(c3cc(OC)c(OC)c(OC)c3)CC(c3ccc(C)cc3)=NO2)cc1O (stereo unspecified) | 0.85 | 4.45 | 
12 | COc1ccc(C2(c3cc(OC)c(OC)c(OC)c3)CC(c3cc(OC)c(OC)c(OC)c3Cl)=NO2)cc1O (stereo unspecified) | 8.63 | > 10 | 
13 | COc1ccc([C@]2(c3cc(OC)c(OC)c(OC)c3)CC3=C(CCCC3=O)O2)cc1O | 15.1 | > 10 | 
14 | COc1ccc(C2(c3cc(OC)c(OC)c(OC)c3)CC(c3ccccc3[N+](=O)[O-])=NO2)cc1O (stereo unspecified) | 8.21 | > 10 | 
15 | COc1ccc(C2(c3cc(OC)c(OC)c(OC)c3)CC(c3ccc(Cl)cc3OC)=NO2)cc1O (stereo unspecified) | > 10 | > 10 | 
16 | CCCCC1(c2cc(OC)c(OC)c(OC)c2)CC(c2ccc(Cl)cc2)=NO1 (stereo unspecified) | > 10 | > 10 | 
17 | COc1ccc(C2=C(C#N)CC(c3ccc(OC)c(O)c3)(c3cc(OC)c(OC)c(OC)c3)O2)cc1 (stereo unspecified) | > 10 | > 10 | 
18 | COc1ccc(C2(c3cc(OC)c(OC)c(OC)c3)CC(C#N)=C(c3ccc(Cl)cc3)O2)cc1O (stereo unspecified) | 0.86 | > 10 | 
19 | COc1ccc(C2(c3cc(OC)c(OC)c(OC)c3)CC(C#N)=C(c3cccs3)O2)cc1O (stereo unspecified) | 4.8 | > 10 | 
20 | COc1ccc([C@@]2(c3cc(OC)c(OC)c(OC)c3)CC(C#N)=C(c3ccccc3)O2)cc1O | 9.47 | > 10 | 
21 | CCCCC1(c2cc(OC)c(OC)c(OC)c2)CC(c2ccc(Cl)cc2OC)=NO1 (stereo unspecified) | > 10 | > 10 | 

Row | SMILES | IC50 (PC-3 [1]) [µM] | IC50 (HeLa) [µM] | also measured
22 | CCCCC1(c2cc(OC)c(OC)c(OC)c2)CC(C#N)=C(C(C)(C)C)O1 (stereo unspecified) | > 10 | > 10 | 
23 | COc1ccc([C@]2(c3cc(OC)c(OC)c(OC)c3)CC(C#N)=C(c3ccccc3)O2)cc1O | 10.2 | > 10 | 
24 | COc1ccc(C2(c3cc(OC)c(OC)c(OC)c3)CC(C#N)=C(c3ccc(F)cc3)O2)cc1O (stereo unspecified) | 0.81 | 7.21 | 
25 | CCC(=O)C1=C(CC)OC(c2ccc(OC)c(O)c2)(c2cc(OC)c(OC)c(OC)c2)C1 (stereo unspecified) | 8.47 | > 10 | 
26 | COc1ccc(C2(c3cc(OC)c(OC)c(OC)c3)CC(c3ccccn3)=NO2)cc1O (stereo unspecified) | > 10 | > 10 | 
27 | C=C(c1ccc(OC)c(O)c1)c1cc(OC)c(OC)c(OC)c1 | 0.001 | 0.085 | inhibition (Sus scrofa [2]): Active
28 | COc1ccc(C2(c3cc(OC)c(OC)c(OC)c3)CC(c3ccc([N+](=O)[O-])cc3)=NO2)cc1O (stereo unspecified) | > 10 | > 10 | 
29 | CC(=O)O[C@H]1C(=O)[C@@]2(C)[C@H]([C@H](OC(=O)c3ccccc3)[C@]3(O)C[C@H](OC(=O)[C@H](O)[C@@H](NC(=O)c4ccccc4)c4ccccc4)C(C)=C1C3(C)C)[C@]1(OC(C)=O)CO[C@@H]1C[C@@H]2O |  |  | Activity (Sus scrofa [6]): Active
30 | COc1ccc(C2(c3cc(OC)c(OC)c(OC)c3)CC(C(=O)C(F)(F)F)=C(C)O2)cc1O (stereo unspecified) | 9.45 | > 10 | 
31 | COc1ccc(C2(c3cc(OC)c(OC)c(OC)c3)CC(C(=O)c3ccccc3)=C(C)O2)cc1O (stereo unspecified) | > 10 | > 10 | 
32 | COc1ccc(C2(c3cc(OC)c(OC)c(OC)c3)CC(c3ccc(O)cc3)=NO2)cc1O (stereo unspecified) | > 10 | 7.57 | 
33 | COc1ccc(C2(c3cc(OC)c(OC)c(OC)c3)CC(c3ccc(Cl)cc3)=NO2)cc1O (stereo unspecified) | 0.47 | 3.29 | IC50 [7]: 30.7 µM; inhibition (Sus scrofa [8]): Dose-dependent effect; inhibition (Homo sapiens [9]): Active; inhibition (Homo sapiens [10]): Active; Activity (PC-3 [11]): 23.2%; Activity (PC-3 [12]): 13.3%; Activity (PC-3 [13]): 63.5%; Activity (PC-3 [14]): 6.7%; Activity (PC-3 [15]): 8.8%; Activity (PC-3 [16]): 84.5%
34 | COc1ccc(C2(c3cc(OC)c(OC)c(OC)c3)CC(c3ccc(O)c(OC)c3)=NO2)cc1O (stereo unspecified) | > 10 | > 10 | 
35 | COc1ccc(C2=NOC(c3ccc(OC)c(O)c3)(c3cc(OC)c(OC)c(OC)c3)C2)cc1O (stereo unspecified) | > 10 | > 10 | 
36 | COc1ccc(C2(c3cc(OC)c(OC)c(OC)c3)CC(C#N)=C(C(C)(C)C)O2)cc1O (stereo unspecified) | > 10 | > 10 | 
37 | COc1ccc(C2(c3cc(OC)c(OC)c(OC)c3)CC(C#N)=C(c3ccccc3Cl)O2)cc1O (stereo unspecified) | 0.79 | > 10 | 
38 | COc1ccc(C2(c3cc(OC)c(OC)c(OC)c3)CC(C(C)=O)=C(C)O2)cc1O (stereo unspecified) | 6.37 | > 10 | 
39 | CCCCC1(c2cc(OC)c(OC)c(OC)c2)CC(C#N)=C(c2ccc(Cl)cc2)O1 (stereo unspecified) | > 10 | > 10 | 
40 | CCCCC1(c2cc(OC)c(OC)c(OC)c2)CC(C(=O)c2ccccc2)=C(c2ccccc2)O1 (stereo unspecified) | > 10 | > 10 | 
41 | COc1ccc(C2(c3cc(OC)c(OC)c(OC)c3)CC(C#N)=C(c3ccc(Br)cc3)O2)cc1O (stereo unspecified) | > 10 | > 10 | 

From ChEMBL document CHEMBL4043172, “Constructing novel dihydrofuran and dihydroisoxazole analogues of isocombretastatin-4 as tubulin polymerization inhibitors through [3+2] reactions” (Bioorg Med Chem, 2017)
